Source: ChEMBL document CHEMBL4699504, “7-Hydroxycoumarins Are Affinity-Based Fluorescent Probes for Competitive Binding Studies of Macrophage Migration Inhibitory Factor” (J Med Chem, 2020)
In brackets after ≈: the same amount, converted by molar mass. Activity calls are given as the source filed them. The rule behind the calls is not given here.

Legend:
[1] = biological target: T1, Macrophage migration inhibitory factor (Homo sapiens, UniProt P14174); assay: Inhibition of C-terminal His-tagged recombinant human MIF expressed in Escherichia coli BL21 (DE3) using 4-HPP as substrate preincubated for 10 mins followed by substrate addition by UV absorption spectrum analysis
T1 sequence (P14174 whole entry): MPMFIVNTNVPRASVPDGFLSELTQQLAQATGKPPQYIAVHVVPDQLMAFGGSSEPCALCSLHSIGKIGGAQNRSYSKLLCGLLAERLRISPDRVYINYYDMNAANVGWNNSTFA

[2] = biological target: T1, Macrophage migration inhibitory factor; assay: Displacement of 4'-(7-Hydroxy-2-oxo-2H-chromen-3-yl)-[1,1'-biphenyl]-4-carboxylic acid from C-terminal His-tagged recombinant human MIF expressed in Escherichia coli BL21 (DE3) preincubated for 10 mins followed by probe addition and measured after 10 mins by fluorescence assay
[3] = biological target: T2, Macrophage migration inhibitory factor (Homo sapiens) (UniProt P14174); assay: Inhibition of C-terminal His-tagged recombinant human MIF expressed in Escherichia coli BL21 (DE3) at 25 uM using 4-HPP as substrate preincubated for 10 mins followed by substrate addition by UV absorption spectrum analysis relative to control
T2 sequence (whole entry): T1 sequence (P14174 whole entry)

[4] = biological target: T2, Macrophage migration inhibitory factor (Homo sapiens); assay: Binding affinity to C-terminal His-tagged recombinant human MIF expressed in Escherichia coli BL21 (DE3) assessed as fluorescence quenching at 50 nM in presence of CuSO4 by fluorescence assay
Summary of the method: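 Indicator displacement setup (100 nM MIF, 50 nM fluorophore, PBS pH 7.4) run with Cu2+ ions up to 200 μM; fluorescence read at Ex/Em 355/455 nm.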

[5] = Half life of compound in pH 7.4 PBS buffer at 100 nM in presence of MIF; type: physicochemical; conditions: pH 7.4, 0.1 µM
Summary of the method: (§1)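 Fluorescence lifetime of 100 nM fluorophore in 1 mL PBS pH 7.4, measured alone or with 500 nM MIF.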

[6] = biological target: Albumin (Bos taurus, UniProt P02769); assay: Binding affinity to bovine serum albumin assessed as fluorescence quenching at 50 nM by fluorescence assay; type: ADME; conditions: cattle, isolated protein, 0.05 µM
Summary of the method: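 Control for non-specific quenching: 50 nM fluorophore titrated with BSA (up to 800 nM) in PBS pH 7.4, fluorescence intensity compared against MIF titration.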

[7] = biological target: T2, Macrophage migration inhibitory factor (Homo sapiens); assay: (§2) Binding affinity to C-terminal His-tagged recombinant human MIF expressed in Escherichia coli BL21 (DE3) assessed as inhibition of MIF interaction with MBP-fused human CD74 preincubated for 10 mins with CD74 followed by MIF addition and measured after 30 mins by ELISA; conditions: time 40.0 min
Summary of the method: (§3)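 MIF (250 nM, 100 μL) coated overnight at 4 °C, blocked 1 h with 2% BSA; inhibitor (1–100 μM) premixed 10 min with 500 nM MBP–sCD74, added 30 min at room temperature; bound sCD74 detected with rabbit anti-CD74 then HRP anti-rabbit, 30 min each; DMSO = 100%, no sCD74 = 0%; mean ± SD, n = 3.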

[8] = biological target: T1, Macrophage migration inhibitory factor; assay: as §2; summary of the method: as §3
[9] = biological target: T2, Macrophage migration inhibitory factor (Homo sapiens); assay: Competitive inhibition of C-terminal His-tagged recombinant human MIF expressed in Escherichia coli BL21 (DE3) up to 50 nM using varying levels of 4-HPP as substrate preincubated for 10 mins followed by substrate addition by Lineweaver-burk plot analysis; conditions: dose nM <=50, time 10.0 min
[10] = biological target: T1, Macrophage migration inhibitory factor; assay: Binding affinity to C-terminal His-tagged recombinant human MIF expressed in Escherichia coli BL21 (DE3) at 200 nM by fluorescence assay
Summary of the method: (§4)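 Equal volumes of fluorophore (diluted from 10 mM DMSO stock to 200 nM in PBS pH 7.4) and MIF dilution series (16–8000 nM) mixed, 10 min at room temperature; fluorescence read at Ex/Em 340/460 nm or 355/455 nm; KS from hyperbolic fit of specific binding curve; n = 3.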

[11] = Half life of compound in pH 7.4 PBS buffer at 100 nM; type: physicochemical; conditions: pH 7.4, 0.1 µM; summary of the method: as §1
[12] = Solubility of compound in pH 7.4 phosphate buffer; type: physicochemical
Summary of the method: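 Solubility measured in PBS pH 7.4.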

[13] = biological target: T2, Macrophage migration inhibitory factor (Homo sapiens); assay: Binding affinity to C-terminal His-tagged recombinant human MIF expressed in Escherichia coli BL21 (DE3) assessed as fluorescence quenching at 50 nM by fluorescence assay; summary of the method: as §4
[14] = system: A549; assay: Toxicity in human A549 cells assessed as reduction in cell viability up to 20 uM measured after 24 hrs by MTS assay; type: cell-based; conditions: a549, 24 h
Summary of the method: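 A549 cells treated 24 h; viability read by MTS assay.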

[15] = system: A549; assay: Inhibition of colony formation in human A549 cells at 2.5 to 10 uM incubated for 10 days by crystal violet staining based assay; type: functional, cell-based; conditions: dose microM 2.5-10, time 10.0 day
Summary of the method: (§5)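 A549 seeded at 100 cells/well in RPMI with 10% FBS, overnight, then treated 10 days (0.2% DMSO final); fixed 4% paraformaldehyde, stained 0.5% crystal violet; colonies (>50 cells) counted vs 0.2% DMSO control; three independent experiments.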

[16] = biological target: T2, Macrophage migration inhibitory factor (Homo sapiens); assay: Inhibition of MIF (unknown origin) cultured in human A549 cells assessed as reduction in MIF-induced ERk phosphorylation at 10 uM preincubated with MIF for 10 mins followed by cell addition and measured after 10 mins by Western blot analysis; type: cell-based; conditions: time 20.0 min
Summary of the method: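 A549 (2 × 10^5/well) cultured overnight; 150 ng/mL endotoxin-free MIF preincubated 10 min with compound, then applied to cells 10 min at 37 °C (0.2% DMSO); lysates (30 μg protein) blotted; pERK/GAPDH ratio; four independent experiments.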

[17] = system: A549; assay: Inhibition of colony formation in human A549 cells at 100 uM incubated for 10 days by crystal violet staining based assay; type: functional, cell-based; conditions: time 10.0 day; summary of the method: as §5
[18] = biological target: T2, Macrophage migration inhibitory factor (Homo sapiens); assay: Binding affinity to C-terminal His-tagged recombinant human MIF expressed in Escherichia coli BL21 (DE3) assessed as inhibition of MIF interaction with MBP-fused human CD74 up to 50 uM preincubated for 10 mins with CD74 followed by MIF addition and measured after 30 mins by ELISA; conditions: dose microM <=50, time 40.0 min
Summary of the method: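 MIF (250 nM) coated on plates overnight at 4 °C, then blocked with 2% BSA for 1 h at RT. Inhibitor in DMSO premixed 10 min at RT with MBP–sCD74 (final 500 nM sCD74; inhibitor 1–100 μM), then added to wells for 30 min at RT. Bound sCD74 detected with rabbit anti-CD74 pAb and goat anti-rabbit HRP. No-inhibitor signal set to 100%, no-sCD74 signal to 0%. n = 3.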

[19] = Emission property of the compound in pH 7.4 PBS buffer assessed as maximum emission wavelength at 200 nm by fluorescence spectra analysis; conditions: pH 7.4, 200 nM
[20] = biological target: T2, Macrophage migration inhibitory factor (Homo sapiens); assay: Binding affinity to C-terminal His-tagged recombinant human MIF expressed in Escherichia coli BL21 (DE3) assessed as fluorescence quenching at 200 nM by fluorescence assay; summary of the method: as §4
[21] = Absorption property of the compound in pH 7.4 PBS buffer assessed as maximum absorption wavelength at 100 uM by UV-vis spectra analysis; type: physicochemical; conditions: pH 7.4, 100 µM
Summary of the method: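 UV absorption spectra recorded at 100 μM compound in PBS pH 7.4 containing 5% (v/v) DMSO on a plate reader; wavelength of maximum absorbance taken.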

[22] = biological target: T1, Macrophage migration inhibitory factor; assay: Binding affinity to C-terminal His-tagged recombinant human MIF expressed in Escherichia coli BL21 (DE3) at 100 nM by fluorescence assay
Summary of the method: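 Fluorescent indicator displacement in PBS pH 7.4. Compound preincubated with MIF 10 min at RT, then 7-hydroxycoumarin indicator added for another 10 min at RT. Final MIF 100 nM, indicator 50 nM, DMSO 2.5%. Fluorescence read at Ex/Em 355/455 nm. EC50 for fluorescence recovery from nonlinear fit, converted to Kd with a displacement equation using indicator KS. Three independent experiments.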

[23] = biological target: T2, Macrophage migration inhibitory factor (Homo sapiens); assay: Binding affinity to C-terminal His-tagged recombinant human MIF expressed in Escherichia coli BL21 (DE3) at 100 nM in presence of 3-(3,4-Dimethoxyphenyl)-7-hydroxy-3,4-dihydro-2Hbenzo[e][1,3]oxazin-2-one by fluorescence assay

Structure (SMILES): Cc1ccc(-c2cc3ccc(O)cc3oc2=O)cc1
- IC50 [1]: 0.69 µM
- Ki [1]: 0.46 µM

Structure (SMILES): Oc1ccc(-n2cc(-c3ccccn3)nn2)cc1
- Kd [2]: 4 µM

Structure (SMILES): O=C(Nc1ccccc1)c1cc2ccc(O)cc2oc1=O
- inhibition [3]: 11%

Structure (SMILES): O=C(O)c1ccc(-c2ccc(-c3cc4ccc(O)cc4oc3=O)cc2)cc1
- Activity [4]: Active
- t1/2 [5]: 4 nanoseconds
- Activity [6]: Not Active
- inhibition [7]: Dose-dependent effect
- IC50 [8]: 36 µM
- inhibition [9]: Active
- Kd [10]: 0.016 µM
- t1/2 [11]: 4.2 nanoseconds
- solubility ([12]; buffer): 0.0188 mg/mL (≈ 52.5 µM)
- Ks [13]: 16 nM
- Activity [14]: Non-Toxic
- inhibition [15]: Active
- inhibition [16]: Active

Structure (SMILES): O=C(NCc1cn(-c2ccc(O)c(F)c2)nn1)c1cc2ccccc2[nH]1
- Kd [2]: 4.4 µM

Structure (SMILES): COC(=O)CC1CC(c2ccc(O)cc2)=NO1 (stereo not given)
- inhibition [17]: Active
- inhibition [18]: inactive

Structure (SMILES): O=c1oc2cc(O)ccc2cc1-c1ccc2ccccc2c1
- IC50 [1]: 2.19 µM
- Ki [1]: 1.46 µM

Structure (SMILES): COc1cccc(-c2cc3ccc(O)cc3oc2=O)c1
- IC50 [1]: 1.85 µM
- Ki [1]: 1.23 µM

Structure (SMILES): O=c1oc2cc(O)ccc2cc1-c1ccc(Br)cc1
- IC50 [1]: 0.47 µM
- Ki [1]: 0.31 µM

Structure (SMILES): CCOC(=O)c1cc2ccc(O)cc2oc1=O
- IC50 [1]: 18.6 µM
- Ki [1]: 12.4 µM

Structure (SMILES): COc1ccc(-c2cc3ccc(O)cc3oc2=O)cc1
- Activity [19]: 460 nm
- Activity [20]: Active
- Activity [21]: 340 nm
- IC50 [1]: 0.56 µM
- Kd [22]: 0.39 µM
- Activity [23]: inactive

Structure (SMILES): O=c1oc2cc(O)ccc2cc1-c1ccccc1
- IC50 [1]: 1.76 µM
- Ki [1]: 1.17 µM

Structure (SMILES): O=c1oc2cc(O)ccc2cc1-c1ccc(Cl)cc1
- IC50 [1]: 0.92 µM
- Ki [1]: 0.61 µM

Structure (SMILES): COc1ccc(C(=O)N/N=C/c2ccc(O)c(F)c2)cc1
- Kd [2]: 5.6 µM
- Ki [1]: 8 µM

Structure (SMILES): O=C(NCc1ccccc1)c1cc2ccc(O)cc2oc1=O
- inhibition [3]: 12%

Structure (SMILES): O=c1oc2cc(O)ccc2cc1-c1ccc(F)cc1
- IC50 [1]: 2.54 µM
- Ki [1]: 1.69 µM

Structure (SMILES): O=C(NCc1cn(-c2ccc(O)c(F)c2)nn1)c1cc2cc(Cl)ccc2[nH]1
- Kd [2]: 1.4 µM
- solubility ([12]; phosphate buffer): 0.0108 mg/mL (≈ 28 µM)

Structure (SMILES): COc1ccccc1-c1cc2ccc(O)cc2oc1=O
- IC50 [1]: 2.78 µM
- Ki [1]: 1.85 µM

Structure (SMILES): COc1ccc(N2Cc3ccc(O)cc3OC2=O)cc1OC
- Kd [2]: 0.11 µM
- Ki [1]: 0.1 µM
- inhibition [18]: inactive
- Kd [22]: 0.156 µM

Structure (SMILES): O=c1oc2cc(O)ccc2cc1-c1ccc(I)cc1
- IC50 [1]: 0.72 µM
- Ki [1]: 0.48 µM

Structure (SMILES): O=c1oc2cc(O)ccc2cc1-c1cccc(Cl)c1
- IC50 [1]: 1.93 µM
- Ki [1]: 1.29 µM

Structure (SMILES): Oc1ccc(-n2cc(-c3cc4ccccc4cn3)nn2)cc1
- Kd [2]: 0.47 µM
- Ki [1]: 0.44 µM
- solubility ([12]; phosphate buffer): 0.0022 mg/mL (≈ 7.63 µM)

Structure (SMILES): O=c1oc2cc(O)ccc2cc1-c1ccccc1Cl
- IC50 [1]: 19.1 µM
- Ki [1]: 12.7 µM
